Data as given in ChEMBL document CHEMBL5346861, “Designing quinoline-isoniazid hybrids as potent anti-tubercular agents inhibiting mycolic acid biosynthesis” (Eur J Med Chem, 2022).
Values after ≈ are worked out from the molar mass of the structure shown. Active and inactive are the calls of the source. The rule behind the calls is not given here.

Tests used:
[1] = tested on: Mycobacterium tuberculosis; assay: Antimycobacterial activity against Mycobacterium tuberculosis mc2 6230 harbouring pMV261 plasmid overexpressing inhA assessed as inhibition of bacterial growth measured after 7 days by 7H9 broth based dilution method; assay type: functional; conditions: mc2 6230, 168 h, time 7 day
[2] = tested on: Mycobacterium tuberculosis; assay: Antimycobacterial activity against Mycobacterium tuberculosis mc2 6230 harbouring pMV261 plasmid overexpressing inhA assessed as inhibition of bacterial growth measured after 7 days by 7H10 agar based dilution method; assay type: functional; conditions: mc2 6230, 168 h, time 7 day
[3] = tested on: Mycobacterium tuberculosis; assay: Induction of resistance development in Mycobacterium tuberculosis mc2 6230 harbouring pMV261 plasmid overexpressing inhA assessed as fold increase in MIC measured after 7 days by 7H9 broth based dilution method; assay type: functional; conditions: time 7 day
[4] = tested on: Mycobacterium tuberculosis; assay: Induction of resistance development in Mycobacterium tuberculosis mc2 6230 harbouring pMV261 plasmid overexpressing inhA assessed as fold increase in MIC measured after 7 days by 7H10 agar based dilution method; assay type: functional; conditions: time 7 day
[5] = tested on: Mycobacterium tuberculosis; assay: Induction of resistance development in Mycobacterium tuberculosis harbouring katG amino acid change at stop codon mutant assessed as resistance frequency at 5 times of MIC by visual analysis; assay type: functional
[6] = tested on: Mycobacterium tuberculosis; assay: Induction of resistance development in Mycobacterium tuberculosis harbouring katG G495D mutant assessed as resistance frequency at 20 times of MIC by visual analysis; assay type: functional
[7] = tested on: Mycobacterium tuberculosis; assay: Induction of resistance development in Mycobacterium tuberculosis harbouring katG W161R mutant assessed as resistance frequency at 5 times of MIC by visual analysis; assay type: functional
[8] = tested on: Mycobacterium tuberculosis; assay: Inhibition of mycolic acid biosynthesis in Mycobacterium tuberculosis mc2 6230 harbouring pMV261 plasmid overexpressing inhA assessed as decrease in alpha-mycolic acid at 1.25 ug/ml incubated for 15 mins followed by 14C-labeled acetate addition measured after 7 hrs by TLC analysis; assay type: functional, organism-based; conditions: dose 1.25 µg/ml, time 435.0 min
Procedure, shortened: (§1)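 mc²6230 carrying pMV261-inhA, treated for 15 hrs at 37 °C with agitation in 7H9/OADC/tyloxapol/pantothenate. Then labelled with 1 μCi/mL [¹⁴C]acetate for 7 hrs. Mycolic acid methyl esters extracted, 50,000 cpm resolved by TLC (hexane/ethyl acetate 19/1, 2 runs) and exposed overnight.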

[9] = tested on: Mycobacterium tuberculosis; assay: Inhibition of mycolic acid biosynthesis in Mycobacterium tuberculosis mc2 6230 harbouring pMV261 plasmid overexpressing inhA assessed as decrease in methoxy-mycolic acid at 1.25 ug/ml incubated for 15 mins followed by 14C-labeled acetate addition measured after 7 hrs by TLC analysis; assay type: functional, organism-based; conditions: dose 1.25 µg/ml, time 435.0 min; procedure, shortened: as §1
[10] = tested on: Mycobacterium tuberculosis; assay: Inhibition of mycolic acid biosynthesis in Mycobacterium tuberculosis mc2 6230 harbouring pMV261 plasmid overexpressing inhA assessed as decrease in keto-mycolic acid at 1.25 ug/ml incubated for 15 mins followed by 14C-labeled acetate addition measured after 7 hrs by TLC analysis; assay type: functional, organism-based; conditions: dose 1.25 µg/ml, time 435.0 min; procedure, shortened: as §1
[11] = tested on: Mycobacterium tuberculosis; assay: Induction of resistance development in Mycobacterium tuberculosis harbouring katG F594C mutant assessed as resistance frequency at 5 times of MIC by visual analysis; assay type: functional
[12] = tested on: Mycobacterium tuberculosis; assay: Induction of resistance development in Mycobacterium tuberculosis harbouring katG 186 del mutant assessed as resistance frequency at 20 times of MIC by visual analysis; assay type: functional

With `O=C(N/N=C/c1ccc(OCc2cn(CCCNc3ccnc4cc(Cl)ccc34)nn2)cc1)c1ccncc1` the MIC [1] was 12.5 µg/mL (≈ 23.1 µM), the MIC [2] was 6.25 µg/mL (≈ 11.6 µM) and the “fold change (FC)” value [3] was 25. The “fold change (FC)” value [4] was 25, the Activity [5] was 1.52 10^-6No_unit and the Activity [6] was 5 10^-7No_unit.

For `COc1cc(/C=N/NC(=O)c2ccncc2)ccc1OCc1cn(-c2ccnc3cc(Cl)ccc23)nn1`, the MIC [1] was 50 µg/mL (≈ 97.3 µM), the MIC [2] was 12.5 µg/mL (≈ 24.3 µM) and the “fold change (FC)” value [3] was 25. For the same compound, the “fold change (FC)” value [4] was 25.

With `COc1cc(/C=N/NC(=O)c2ccncc2)ccc1OCc1cn(CCCNc2ccnc3cc(Cl)ccc23)nn1` the MIC [1] was 25 µg/mL (≈ 43.8 µM), the MIC [2] was 6.25 µg/mL (≈ 10.9 µM) and the “fold change (FC)” value [3] was 25. For the same compound, the “fold change (FC)” value [4] was 25 and the Activity [7] was 1.16 10^-6No_unit.

With `O=C(N/N=C/c1ccc(OCc2cn(CCNc3ccnc4cc(Cl)ccc34)nn2)cc1)c1ccncc1` the MIC [1] was 12.5 µg/mL (≈ 23.7 µM), the MIC [2] was 6.25 µg/mL (≈ 11.9 µM) and the “fold change (FC)” value [3] was 25. For the same compound, the “fold change (FC)” value [4] was 25.

With `NNC(=O)c1ccncc1` [ISONIAZID] the MIC [1] was 1 µg/mL (≈ 7.29 µM), the MIC [2] was 1 µg/mL (≈ 7.29 µM) and the “fold change (FC)” value [3] was 20. The “fold change (FC)” value [4] was 20.

With `O=C(N/N=C/c1ccccc1-n1cc(CN2CCN(c3ccnc4cc(Cl)ccc34)CC2)nn1)c1ccncc1` the MIC [1] was 6.25 µg/mL (≈ 11.3 µM), the MIC [2] was 6.25 µg/mL (≈ 11.3 µM) and the “fold change (FC)” value [3] was 25. The “fold change (FC)” value [4] was 25, the inhibition [8] was “inactive” and the inhibition [9] was “inactive”. The inhibition [10] was “inactive”, the Activity [11] was 1.8 10^-6No_unit and the Activity [12] was 7.1 10^-7No_unit.

In the case of `COc1cc(/C=N/NC(=O)c2ccncc2)ccc1OCc1cn(CCNc2ccnc3cc(Cl)ccc23)nn1`, the MIC [1] is reported as 25 µg/mL (≈ 44.9 µM), the MIC [2] is reported as 12.5 µg/mL (≈ 22.4 µM) and the “fold change (FC)” value [3] is reported as 25. The “fold change (FC)” value [4] was 25.

In the case of `O=C(N/N=C/c1ccc(OCc2cn(-c3ccnc4cc(Cl)ccc34)nn2)cc1)c1ccncc1`, the MIC [1] is reported as greater than 200 µg/mL, the MIC [2] is reported as 6.25 µg/mL (≈ 12.9 µM) and the “fold change (FC)” value [3] is reported as 25. The “fold change (FC)” value [4] was 25.
